{"data": "Experimental data of several laboratories", "target": "Ephrin type-A receptor 2 (EPHA2, Homo sapiens, UniProt P29317)", "One construct used (P29317 613-875, limits assumed)": "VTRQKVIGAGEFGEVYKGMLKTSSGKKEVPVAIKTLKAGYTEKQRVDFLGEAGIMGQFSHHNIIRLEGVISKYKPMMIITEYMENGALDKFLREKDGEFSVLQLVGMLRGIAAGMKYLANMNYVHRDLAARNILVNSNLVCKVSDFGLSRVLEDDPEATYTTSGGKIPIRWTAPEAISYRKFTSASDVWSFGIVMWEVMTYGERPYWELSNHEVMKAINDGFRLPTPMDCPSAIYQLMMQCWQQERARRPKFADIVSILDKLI", "note": "Each line is one published result; the experiments were not run side by side."}
{"SMILES": "CCN(CC)c1ccc(C2=NNC(=O)CC2C)cc1[N+](=O)[O-] (stereo not drawn)", "effect on": "enzyme activity", "action": "inhibitor", "tested at": "10 µM", "quantity": "remaining activity", "value": "97%"}
{"SMILES": "COc1ccc(COc2ccc(Cc3cnc(N)nc3N)cc2OC)cc1", "effect on": "cell-free assay", "tested at": "0.5 µM", "quantity": "remaining signal", "value": "107%"}
{"SMILES": "Cc1ccc(Nc2nccc(N(C)c3ccc4c(C)n(C)nc4c3)n2)cc1S(N)(=O)=O", "effect on": "enzyme activity", "action": "inhibitor", "tested at": "0.3 µM", "quantity": "inhibition", "value": "-2%"}
{"SMILES": "COc1cc(Nc2cnc(C#N)c(O[C@H](C)CN(C)C)n2)ncc1-c1cnn(C)c1", "effect on": "enzyme activity", "action": "inhibitor", "technique": "radiometric", "tested at": "10 µM", "quantity": "remaining activity", "value": "24%"}
{"SMILES": "FC(F)c1nc2ccccc2n1-c1nc(N2CCOCC2)nc(N2CCOCC2)n1", "effect on": "enzyme activity", "action": "inhibitor", "tested at": "10 µM", "quantity": "remaining activity", "value": "106%"}
{"SMILES": "Nc1nc(Nc2ccccc2)sc1C(=O)c1c(F)cccc1F", "effect on": "enzyme activity", "action": "inhibitor", "tested at": "10 µM", "quantity": "remaining activity", "value": "71%"}
{"SMILES": "O=C(CSc1nc2nccnc2c(=O)n1CCc1ccccc1)Nc1nccs1", "effect on": "enzyme activity", "action": "inhibitor", "tested at": "10 µM", "quantity": "inhibition", "value": "8%"}
{"SMILES": "Cc1nccc(COC(=O)N2C[C@@H]3[C@@H](CNC(=O)c4ccc5[nH]nnc5c4)[C@@H]3C2)n1", "effect on": "cell-free assay", "technique": "competition with immobilised ligand", "tested at": "1 µM", "quantity": "remaining binding", "value": "92%"}
{"SMILES": "Nc1nc(NC2CCCCC2)sc1C(=O)c1ccccc1", "effect on": "enzyme activity", "action": "inhibitor", "tested at": "10 µM", "quantity": "remaining activity", "value": "110%"}
{"SMILES": "COc1cc2nccc(Oc3ccc(NC(=O)Nc4ccc(F)cc4F)c(F)c3)c2cc1OC", "effect on": "thermal stability", "technique": "DSF", "tested at": "10 µM", "quantity": "ΔTm", "value": "5 to 10 °C"}
{"SMILES": "O=C(Nc1cnc(Oc2ccc(F)cc2)nc1)N1CCc2ncccc2[C@@H]1c1ccc(F)cc1", "effect on": "cell-free assay", "technique": "competition with immobilised ligand", "tested at": "1 µM", "quantity": "remaining binding", "value": "99%"}
{"SMILES": "CCCS(=O)(=O)Nc1ccc(F)c(C(=O)c2c[nH]c3ncc(-c4ccc(Cl)cc4)cc23)c1F", "effect on": "enzyme activity", "action": "inhibitor", "tested at": "1 µM", "quantity": "inhibition", "value": "< 10%"}
{"SMILES": "Cc1cc(-n2nc(Cc3cc(F)cc(C(F)(F)F)c3)nc2C)ccc1C(N)=O", "effect on": "cell-free assay", "technique": "competition with immobilised ligand", "tested at": "1 µM", "quantity": "remaining binding", "value": "100%"}
{"SMILES": "COc1cc2ncnc(Nc3ccc(Oc4ccccc4)cc3C)c2cc1OC", "effect on": "enzyme activity", "action": "inhibitor", "tested at": "1 µM", "quantity": "inhibition", "value": "2%"}
{"SMILES": "Cc1ccc(C(=O)NCc2ccsc2)cc1C#Cc1cn(C(C)C)c2ncnc(N)c12", "effect on": "enzyme activity", "action": "inhibitor", "tested at": "1 µM", "quantity": "activity vs control", "value": "2%"}
{"SMILES": "CSc1nc(C)c(-c2ccnc(Nc3ccc(N4CCOCC4)cc3)c2)[nH]1", "effect on": "cell-free assay", "action": "inhibitor", "tested at": "10 µM", "quantity": "inhibition", "value": "17.1%"}
{"SMILES": "Cc1sc(C(=O)NC2COC2)cc1-n1cc(NC(=O)Nc2c(F)cccc2Cl)cn1", "effect on": "enzyme activity", "action": "inhibitor", "tested at": "10 µM", "quantity": "remaining activity", "value": "102%"}
{"SMILES": "CNC(=O)c1cc(Oc2ccc(NC(=O)Nc3ccc(Cl)c(C(F)(F)F)c3)cc2)ccn1", "effect on": "enzyme activity", "action": "inhibitor", "tested at": "0.3 µM", "quantity": "inhibition", "value": "23%"}
{"SMILES": "CC1=C(C#N)[C@@H](c2ccc3[nH]nc(C)c3c2)C(C#N)=C(c2ccc(Cl)cc2)N1", "effect on": "cell-free assay", "technique": "competition with immobilised ligand", "tested at": "1 µM", "quantity": "remaining binding", "value": "100%"}
{"SMILES": "Cc1cc(NC(=O)c2cccc3cc(-c4cccc5[nH]nc(N)c45)ccc23)ccc1F", "effect on": "enzyme activity", "action": "inhibitor", "tested at": "0.1 µM", "quantity": "activity vs control", "value": "103%"}
{"SMILES": "N#CC1(c2ccccn2)CCN(Cc2cc(C(=O)N3CCCC3)c(=O)n3ccccc23)CC1", "effect on": "cell-free assay", "technique": "competition with immobilised ligand", "tested at": "1 µM", "quantity": "remaining binding", "value": "86%"}
{"SMILES": "CCN(CC)CCNC(=O)c1c(C)[nH]c(/C=C2\\C(=O)Nc3ccc(F)cc32)c1C", "effect on": "enzyme activity", "action": "inhibitor", "tested at": "10 µM", "quantity": "inhibition", "value": "52%"}
{"SMILES": "O=C(Nc1cnn(-c2csc(C(=O)NC3COC3)c2)c1)Nc1ccccc1Cl", "effect on": "enzyme activity", "action": "inhibitor", "tested at": "5 µM", "quantity": "remaining activity", "value": "101%"}
{"SMILES": "CC(C)(C)c1nc2c(s1)c1nc(N)ncc1c1ccc(NS(=O)(=O)c3c(F)cccc3F)c(F)c12", "effect on": "enzyme activity", "action": "inhibitor", "technique": "radiometric", "tested at": "1 µM", "quantity": "remaining activity", "value": "109%"}
{"SMILES": "O=C(Nc1ccc(Oc2ccc(F)cc2)cc1)N1CCc2ncccc2[C@H]1c1ccc(F)cc1", "effect on": "cell-free assay", "technique": "competition with immobilised ligand", "tested at": "1 µM", "quantity": "remaining binding", "value": "100%"}
{"SMILES": "COc1cc(Cl)c(C(=O)N[C@@H](CN[C@H]2CC[C@@H](N)CC2)Cc2ccc(C#N)cc2)cc1-c1ccc(CN[C@H](C)c2ccc(C)cc2)o1", "effect on": "enzyme activity", "action": "inhibitor", "tested at": "1 µM", "quantity": "remaining activity", "value": "93%"}
{"SMILES": "CNCc1ccccc1-c1csc([C@H](C)Nc2nc(C)nc3cc(OC)c(OC)cc23)c1", "effect on": "cell-free assay", "technique": "competition with immobilised ligand", "tested at": "1 µM", "quantity": "remaining binding", "value": "80%"}
{"SMILES": "O=C1Nc2ccc(Cl)cc2C1=Cc1cc(Cl)c(O)c(Cl)c1", "effect on": "cell-free assay", "tested at": "0.5 µM", "quantity": "remaining signal", "value": "95%"}
{"SMILES": "CN(c1ccnc(CNc2nc(Nc3ccc4c(c3)CC(=O)N4)ncc2C(F)(F)F)n1)S(C)(=O)=O", "effect on": "cell-free assay", "technique": "competition with immobilised ligand", "tested at": "1 µM", "quantity": "remaining binding", "value": "80%"}
{"SMILES": "N#CCCc1ccc2c(c1)-c1[nH]c3ccc([N+](=O)[O-])cc3c1CC(=O)N2", "effect on": "cell-free assay", "tested at": "0.5 µM", "quantity": "remaining signal", "value": "93.6%"}
